In experiment [1] the test system is P388. Nature of the experiment: In vivo maximum increase in lifespan produced in mice bearing ip P388 leukemia. Type of experiment: functional, organism-based. The note with it: Mus musculus. A digest of the protocol: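 B6D2F1 mice were inoculated ip with 10⁶ P388 leukemia cells. Complexes in DMA or ethanol plus saline (Cremophor-EL if precipitating) were given ip in 0.5 mL on days 1–5, starting 24 h after inoculation, at five log-spaced doses. Untreated and cisplatin controls were included. Mice were monitored daily for 45 days. ILS = % increase in median survival versus untreated controls, at MTD; >30% counted as active.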

The test system of experiment [2] is Mus musculus. Nature of the experiment: In vivo maximally tolerated dose for B6D2F mice on an every day ip for 10 days regimen. Type of experiment: functional, organism-based. The method, boiled down: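 B6D2F1 mice with ip-implanted M5076 reticulum cell sarcoma or B16 melanoma, kept by serial transplant in syngeneic mice. Complex dissolved in minimal DMA or ethanol plus equal saline, with Cremophor-EL if it precipitated. Made just before use and given ip daily for 10 days at five log-spaced doses spanning the MTD. Activity judged by median lifespan prolongation.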

Experiment [3] concerns M5076. Nature of the experiment: In vivo maximum increase in lifespan produced in mice bearing M5076 reticulum cell sarcoma implanted tumor. Format: functional. The following applies: Mus musculus. A digest of the protocol:
(§1)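 M5076 sarcoma or B16 melanoma was maintained by serial transplantation in syngeneic mice and implanted ip. B6D2F1 mice received complexes ip daily for 10 days at five log-spaced doses encompassing the MTD. Activity was scored as increase in median lifespan versus untreated controls, at MTD; >25% ILS counted as active.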

In experiment [4] the test system is B16. Nature of the experiment: (§2) In vivo maximum increase in lifespan produced in mice bearing ip B16 melanoma implanted tumor. Type of experiment: functional, organism-based. The following applies: Mus musculus. A digest of the protocol:
as §1

Experiment [5] concerns P388. Nature of the experiment: In vivo maximally tolerated dose for B6D2F1 mice on an ip P388 leukemia every day for 5 days regimen. Type of experiment: functional, organism-based. The following applies: Mus musculus. The method, boiled down:
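B6D2F1 mice inoculated ip with 10⁶ P388 leukemia cells. Complex in DMA or ethanol plus saline, with Cremophor-EL if needed, 0.5 mL, freshly made. Given ip days 1–5 starting 24 h after inoculation, at five log-spaced doses to find the MTD. Groups of six; untreated and cisplatin controls. Mortality checked daily for 45 days; end points MST and ILS.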

Experiment [6] deals with B16. Nature of the experiment: In vitro concentration which inhibits cloning efficiency of B16 melanoma cells by 50% on a 2-h exposure was determined. Type of experiment: functional, cell-based, Mus musculus. The method, boiled down:
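Clonogenic assay with B16 melanoma cells grown in monolayer culture. Cells were exposed to drug for 2 h, either in medium containing 10% fetal calf serum or in serum-free medium, and then cloned. IC50 is the concentration cutting cloning efficiency by 50%.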

The nature of experiment [7]: as §2. Format: organism-based. A digest of the protocol:
as §1

The results in this text go back to ChEMBL document CHEMBL1124764, “Cytotoxicity and antitumor activity of some tetrahedral bis(diphosphino)gold(I) chelates” (J Med Chem, 1990).

Usually ILS stands for how much longer treated animals lived than controls. As a reminder, the IC50 is the concentration needed to halve the response being measured. A low value points to inhibition by little substance.

On to “Bis [1,2-bis(diphenylphosphino)ethane] gold (I) Chloride Hydrate [listing 1 of 2 here]”, for which the ILS in experiment [1] was determined as 83%; in experiment [3], 57%; in experiment [4], 38%. Further, the results for the MTD (uM day-1 kg-1) in experiment [2] and in experiment [5] were 2 and 3, respectively.
For “Bis [1,2-bis[bis(4-fluorophenyl)phosphino)ethane] gold (I) Chloride”, in experiment [1], the ILS is 50%. Also, the MTD (uM day-1 kg-1) in experiment [5] worked out at 3.
“Bis [1,2-bis(dipyridine-4-ylphosphino)ethane] gold (I) Chloride Hydrate; chloride”: the MTD (uM day-1 kg-1) in experiment [2] amounted to 4; in experiment [5], 6.
As to “Bis [(1-diphenylphosphino, 2-diethyl) ethane] gold (I) Chloride [listing 1 of 2 here]”, the ILS in experiment [1] was determined as 54%; in experiment [3], 46%. The MTD (uM day-1 kg-1) in experiment [2] stood at 2; in experiment [5] it was 4.
For “Bis [1,2-bis(diphenylphosphino)ethane] gold (I) Chloride Hydrate [listing 2 of 2 here]”, in experiment [6], the midpoint of inhibition, the IC50, lay at 4.5 µM.
In the case of CISPLATIN, the ILS in experiment [1] amounted to 125%; in experiment [3], 103%; in experiment [7], 75%. In addition, the figures for the MTD (uM day-1 kg-1) in experiment [2] and in experiment [5] were 5 and 7, respectively.
For the substance “Bis [1,2-bis(diphenylphosphino)ethane] gold (I) Nitrate [listing 1 of 2 here]”, the ILS in experiment [1] amounted to 90%. For the same substance, in experiment [5], the MTD (uM day-1 kg-1) stood at 3.
As to “Bis [1,2-bis[bis(5-H-dibenzophospholyl)ethane] gold (I) Nitrate”, the ILS in experiment [1] amounted to 61%. In experiment [5], this substance had an MTD (uM day-1 kg-1) of 4.
For “Bis [1,2-bis(diphenylphosphino)propane] gold (I) Chloride [listing 1 of 2 here]”, the ILS came to 89% in experiment [1], 116% in experiment [3] and 34% in experiment [7]. In addition, the figures for the MTD (uM day-1 kg-1) in experiment [2] and in experiment [5] were 2 and 3, respectively.
In turn, “Bis [1,2-bis(diphenylphosphino)ethane] gold (I) Bromide Hydrate” returned an ILS in experiment [1] of 83%. This substance also showed an MTD (uM day-1 kg-1) in experiment [5] of 2.
The substance “Bis [(1-diphenylphosphino, 2-diethyl) ethane] gold (I) Chloride [listing 2 of 2 here]” yielded an IC50 in experiment [6] of 5 µM.
“Bis [1-dipphenyl,2-phenylmethylphosphino)ethane] gold (I) Chloride Hydrate; chloride” came in with an ILS in experiment [1] of 65%. Besides, the MTD (uM day-1 kg-1) in experiment [2] came out at 2; in experiment [5] it was 3.
As to “Bis [1,2-bis(diphenylphosphino)propane] gold (I) Chloride [listing 2 of 2 here]”, 0.6 µM corresponded to half-maximal inhibition in experiment [6] (IC50).
Regarding “Bis [1,2-bis(diphenylphosphino)ethane] gold (I) Iodide Hydrate”, the ILS came out at 150% in experiment [1] and 52% in experiment [3]. The MTD (uM day-1 kg-1) in experiment [2] and in experiment [5] was 2 each time.
“Bis [1,2-bis(diphenylphosphino)ethene] gold (I) Chloride [listing 1 of 2 here]”: the IC50 in experiment [6] turned out to be 2 µM.
As to “Bis [1,2-bis(diphenylphosphino)ethene] gold (I) Chloride [listing 2 of 2 here]”, the ILS in experiment [1] amounted to 92%; in experiment [3], 69%; in experiment [7] it was 35%. In addition, the MTD (uM day-1 kg-1) in experiment [2] and in experiment [5] was 2 in each case.
Substance “Bis [1,2-bis[bis(3-fluorophenyl)phosphino)ethane] gold (I) Chloride” gave an ILS in experiment [1] of 55%. The MTD (uM day-1 kg-1) in experiment [5] was 10.
On to “Bis [1,2-bis(dipyridine-2-ylphosphino)ethane] gold (I) Chloride Hydrate; chloride”, for which the ILS amounted to 75% in experiment [1] and 43% in experiment [7]. Further, the MTD (uM day-1 kg-1) in experiment [2] and in experiment [5] was 8 each time.
In experiment [1], “Bis [1,2-bis(diphenylphosphino)ethane] gold (I) Methanesulfonate” had an ILS of 81%. The same substance showed an MTD (uM day-1 kg-1) in experiment [5] of 2.
The matching figures for “Bis [1,2-bis(diphenylphosphino)ethane] gold (I) 2-hydroxy-1-ethane sulphonate”: 78% and 2.
In turn, “Bis [1,2-bis(diphenylphosphino)ethane] gold (I) Nitrate [listing 2 of 2 here]” gave an IC50 in experiment [6] of 4 µM.
